Source: ChEMBL document CHEMBL1828609, “Strategies to lower the Pgp efflux liability in a series of potent indole azetidine MCHR1 antagonists” (Bioorg Med Chem Lett, 2011)

Assays:
[1] = molecular target: Melanin-concentrating hormone receptor 1 (Rattus norvegicus, UniProt P97639); assay: Displacement of [125I]-S36057 from rat MCH1 receptor
[2] = Drug uptake in rat brain at 10 mg/kg, sc after 4 hrs; format: ADME, organism-based; parameters: dose 10 mg/kg, route subcutaneous; details: read-out: Drug uptake
Outline: (§1)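 Rat PK with subcutaneous dosing at 10 mg/kg. Brain and plasma concentrations determined 4 h after the dose.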

[3] = Plasma concentration in rat at 10 mg/kg, sc after 4 hrs; format: ADME, organism-based; parameters: dose 10 mg/kg, route subcutaneous; outline: as §1
[4] = Ratio of drug level in brain to plasma in rat; format: ADME, cell-free; details: read-out: BPR
Outline: (§2)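 Rats dosed orally at 10 mg/kg. Brain (ng/g) and plasma (ng/mL) levels taken at 4 h, giving the brain-to-plasma exposure comparison.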

[5] = Drug uptake in rat brain at 10 mg/kg, po after 4 hrs; format: ADME, organism-based; parameters: dose 10 mg/kg, route oral; details: read-out: Drug uptake; outline: as §2
[6] = Plasma concentration in rat at 10 mg/kg, po after 4 hrs; format: ADME, organism-based; parameters: dose 10 mg/kg, route oral; outline: as §2
[7] = Apparent permeability from apical to basolateral side in MDCK cells expressing human MDR1 after 2 hrs; format: ADME, cell-based, Canis lupus familiaris; details: dog
Outline: (§3)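 MDR1-MDCK monolayers; apparent permeability measured in both directions (A-to-B and B-to-A) after 2 h incubation. Efflux ratio calculated as Papp(B-to-A)/Papp(A-to-B).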

[8] = Apparent permeability from basolateral to apical side in MDCK cells expressing human MDR1 after 2 hrs; format: ADME, cell-based, Canis lupus familiaris; details: dog; outline: as §3
[9] = Efflux ratio of permeability from basolateral to apical over apical to basolateral side of MDCK cells expressing human MDR1 after 2 hrs; format: ADME, cell-based, Canis lupus familiaris; details: dog; outline: as §3
[10] = Ratio of drug level in brain to plasma in wild type FVB mouse after 8 hrs; format: ADME, cell-free; details: read-out: BPR
Outline: (§4)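 Single 15 mg/kg intravenous dose given to Pgp knockout and wild-type mice. Brain and plasma levels followed over 8 h, and brain/plasma ratios calculated at each time point.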

[11] = Ratio of drug level in brain to plasma in P-gp transporter knockout FVB mouse after 8 hrs; format: ADME, cell-free; details: read-out: BPR; outline: as §4
[12] = molecular target: Voltage-gated inwardly rectifying potassium channel KCNH2 (Homo sapiens, UniProt Q12809); assay: Inhibition of human ERG
[13] = Permeability from apical to basolateral side in MDCK cells expressing human MDR1 assessed as compound recovery; format: ADME, cell-based, Canis lupus familiaris; details: dog, read-out: permeability
Outline: (§5)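 Bidirectional MDR1-MDCK permeability run with 2 h incubation; percent recovery of compound determined for the A-to-B and B-to-A directions.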

[14] = Permeability from basolateral to apical side in MDCK cells expressing human MDR1 assessed as compound recovery; format: ADME, cell-based, Canis lupus familiaris; details: dog, read-out: permeability; outline: as §5
[15] = Apparent permeability of the compound at pH 7.4 by PAMPA method; format: ADME
[16] = Apparent permeability of the compound at pH 3 to 7.4 by PAMPA method; format: ADME
[17] = Plasma concentration in wild type FVB mouse at 15 mg/kg, iv after 1 hr; format: ADME, organism-based; parameters: dose 15 mg/kg, route intravenous; outline: as §4
[18] = Plasma concentration in P-gp transporter knockout FVB mouse at 15 mg/kg, iv after 1 hr; format: ADME, organism-based; parameters: dose 15 mg/kg, route intravenous; outline: as §4
[19] = Plasma concentration in wild type FVB mouse at 15 mg/kg, iv after 3 hrs; format: ADME, organism-based; parameters: dose 15 mg/kg, route intravenous; outline: as §4
[20] = Plasma concentration in P-gp transporter knockout FVB mouse at 15 mg/kg, iv after 3 hrs; format: ADME, organism-based; parameters: dose 15 mg/kg, route intravenous; outline: as §4
[21] = Plasma concentration in wild type FVB mouse at 15 mg/kg, iv after 6 hrs; format: ADME, organism-based; parameters: dose 15 mg/kg, route intravenous; outline: as §4
[22] = Plasma concentration in P-gp transporter knockout FVB mouse at 15 mg/kg, iv after 6 hrs; format: ADME, organism-based; parameters: dose 15 mg/kg, route intravenous; outline: as §4
[23] = Plasma concentration in wild type FVB mouse at 15 mg/kg, iv after 8 hrs; format: ADME, organism-based; parameters: dose 15 mg/kg, route intravenous; outline: as §4
[24] = Plasma concentration in P-gp transporter knockout FVB mouse at 15 mg/kg, iv after 8 hrs; format: ADME, organism-based; parameters: dose 15 mg/kg, route intravenous; outline: as §4
[25] = Drug uptake in wild type FVB mouse brain at 15 mg/kg, iv after 1 hr; format: ADME, organism-based; parameters: dose 15 mg/kg, route intravenous; details: read-out: Drug uptake; outline: as §4
[26] = Drug uptake in P-gp transporter knockout FVB mouse brain at 15 mg/kg, iv after 1 hr; format: ADME, organism-based; parameters: dose 15 mg/kg, route intravenous; details: read-out: Drug uptake; outline: as §4
[27] = Drug uptake in wild type FVB mouse brain at 15 mg/kg, iv after 3 hrs; format: ADME, organism-based; parameters: dose 15 mg/kg, route intravenous; details: read-out: Drug uptake; outline: as §4
[28] = Drug uptake in P-gp transporter knockout FVB mouse brain at 15 mg/kg, iv after 3 hrs; format: ADME, organism-based; parameters: dose 15 mg/kg, route intravenous; details: read-out: Drug uptake; outline: as §4
[29] = Drug uptake in wild type FVB mouse brain at 15 mg/kg, iv after 6 hrs; format: ADME, organism-based; parameters: dose 15 mg/kg, route intravenous; details: read-out: Drug uptake; outline: as §4
[30] = Drug uptake in P-gp transporter knockout FVB mouse brain at 15 mg/kg, iv after 6 hrs; format: ADME, organism-based; parameters: dose 15 mg/kg, route intravenous; details: read-out: Drug uptake; outline: as §4
[31] = Drug uptake in wild type FVB mouse brain at 15 mg/kg, iv after 8 hrs; format: ADME, organism-based; parameters: dose 15 mg/kg, route intravenous; details: read-out: Drug uptake; outline: as §4
[32] = Drug uptake in P-gp transporter knockout FVB mouse brain at 15 mg/kg, iv after 8 hrs; format: ADME, organism-based; parameters: dose 15 mg/kg, route intravenous; details: read-out: Drug uptake; outline: as §4
[33] = Ratio of drug level in brain to plasma in wild type FVB mouse after 1 hr; format: ADME, cell-free; details: read-out: BPR; outline: as §4
[34] = Ratio of drug level in brain to plasma in P-gp transporter knockout FVB mouse after 1 hr; format: ADME, cell-free; details: read-out: BPR; outline: as §4
[35] = Ratio of drug level in brain to plasma in wild type FVB mouse after 3 hrs; format: ADME, cell-free; details: read-out: BPR; outline: as §4
[36] = Ratio of drug level in brain to plasma in P-gp transporter knockout FVB mouse after 3 hrs; format: ADME, cell-free; details: read-out: BPR; outline: as §4
[37] = Ratio of drug level in brain to plasma in wild type FVB mouse after 6 hrs; format: ADME, cell-free; details: read-out: BPR; outline: as §4
[38] = Ratio of drug level in brain to plasma in P-gp transporter knockout FVB mouse after 6 hrs; format: ADME, cell-free; details: read-out: BPR; outline: as §4

Chain of Melanin-concentrating hormone receptor 1 (P97639 whole entry): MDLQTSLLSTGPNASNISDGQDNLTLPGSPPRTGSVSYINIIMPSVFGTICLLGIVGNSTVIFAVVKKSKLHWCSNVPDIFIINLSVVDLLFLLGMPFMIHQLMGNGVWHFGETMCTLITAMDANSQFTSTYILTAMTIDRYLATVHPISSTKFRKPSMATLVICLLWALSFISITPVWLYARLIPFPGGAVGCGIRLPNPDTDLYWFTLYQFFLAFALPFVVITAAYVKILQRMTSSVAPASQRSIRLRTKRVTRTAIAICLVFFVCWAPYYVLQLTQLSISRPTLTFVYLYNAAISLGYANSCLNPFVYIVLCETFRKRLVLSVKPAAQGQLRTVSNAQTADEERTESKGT
Chain of Voltage-gated inwardly rectifying potassium channel KCNH2 (Q12809 whole entry): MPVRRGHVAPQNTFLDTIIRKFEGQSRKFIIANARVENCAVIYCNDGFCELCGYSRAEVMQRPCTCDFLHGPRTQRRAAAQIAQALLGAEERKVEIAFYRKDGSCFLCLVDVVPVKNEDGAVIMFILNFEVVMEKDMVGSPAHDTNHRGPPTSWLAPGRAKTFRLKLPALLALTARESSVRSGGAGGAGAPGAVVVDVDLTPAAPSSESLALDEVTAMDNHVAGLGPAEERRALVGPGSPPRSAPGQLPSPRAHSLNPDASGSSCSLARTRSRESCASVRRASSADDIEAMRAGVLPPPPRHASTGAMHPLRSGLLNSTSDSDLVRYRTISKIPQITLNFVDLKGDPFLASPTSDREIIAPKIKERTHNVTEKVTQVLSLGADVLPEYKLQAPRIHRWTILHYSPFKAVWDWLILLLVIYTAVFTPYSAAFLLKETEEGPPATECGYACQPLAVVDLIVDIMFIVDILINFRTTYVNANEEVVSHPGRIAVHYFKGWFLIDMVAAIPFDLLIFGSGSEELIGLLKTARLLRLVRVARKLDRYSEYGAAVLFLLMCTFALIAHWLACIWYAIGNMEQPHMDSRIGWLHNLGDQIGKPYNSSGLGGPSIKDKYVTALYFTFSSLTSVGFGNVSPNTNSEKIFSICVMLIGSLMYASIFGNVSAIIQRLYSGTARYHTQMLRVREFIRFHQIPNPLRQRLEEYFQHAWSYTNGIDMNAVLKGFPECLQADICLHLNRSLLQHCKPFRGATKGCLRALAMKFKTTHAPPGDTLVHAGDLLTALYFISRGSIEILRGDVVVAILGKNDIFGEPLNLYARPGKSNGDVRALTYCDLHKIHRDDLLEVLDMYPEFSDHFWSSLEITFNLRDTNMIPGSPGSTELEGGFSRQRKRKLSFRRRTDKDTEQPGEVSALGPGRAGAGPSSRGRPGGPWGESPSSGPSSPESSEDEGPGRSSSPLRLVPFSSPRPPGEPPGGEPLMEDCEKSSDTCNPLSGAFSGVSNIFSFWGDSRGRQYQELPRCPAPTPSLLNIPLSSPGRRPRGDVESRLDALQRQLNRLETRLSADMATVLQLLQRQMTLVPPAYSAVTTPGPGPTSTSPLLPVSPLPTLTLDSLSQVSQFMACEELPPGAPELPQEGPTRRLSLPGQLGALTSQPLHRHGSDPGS

CN1CC(c2cn(C)c3cc(-n4ccc(OCc5ccccc5)cc4=O)ccc23)C1
Ki [1]: 11 nM
concentration at 4 h [2]: 110 ng/g
concentration at 4 h [3]: 4000 ng/mL
Kp [4]: 0.03

CN1CC(c2c[nH]c3cc(-n4ccc(OCc5ccccc5F)cc4=O)ccc23)C1
Ki [1]: 6.7 nM
concentration at 4 h [5]: 22 ng/g
concentration at 4 h [6]: 140 ng/mL
Papp A→B at 2 h [7]: 0.2 ×10⁻⁶ cm/s
Papp B→A at 2 h [8]: 25.3 ×10⁻⁶ cm/s
efflux ratio at 2 h [9]: 150

O=c1cc(OCc2ccccc2)ccn1-c1ccc2c(c1)CCN2C1CNC1
Ki [1]: 2.4 nM
concentration at 4 h [5]: 27 ng/g
concentration at 4 h [6]: 130 ng/mL

O=c1cc(OCc2ccccc2)ccn1-c1ccc2c(C3CN(CCF)C3)c[nH]c2c1
Ki [1]: 4.3 nM
concentration at 4 h [5]: 130 ng/g
concentration at 4 h [6]: 620 ng/mL
Papp A→B at 2 h [7]: 1.4 ×10⁻⁶ cm/s
Papp B→A at 2 h [8]: 58.9 ×10⁻⁶ cm/s
efflux ratio at 2 h [9]: 43

CN1CC(c2c[nH]c3cc(-n4ccc(-c5ccc(Cl)cc5)cc4=O)ccc23)C1
Ki [1]: 7.8 nM
concentration at 4 h [5]: 100 ng/g
concentration at 4 h [6]: 350 ng/mL
Papp A→B at 2 h [7]: 0.9 ×10⁻⁶ cm/s
Papp B→A at 2 h [8]: 53.7 ×10⁻⁶ cm/s
efflux ratio at 2 h [9]: 60

CN1CC(c2c[nH]c3cc(-n4ccc(OCc5ccccc5)cc4=O)ccc23)C1
Kp at 8 h [10]: 0.28
Kp at 8 h [11]: 2.66
IC50 [12]: 12000 nM
recovery [13]: 72%
recovery [14]: 71%
Ki [1]: 11 nM
concentration at 4 h [5]: 11 ng/g
concentration at 4 h [6]: 48 ng/mL
Papp A→B at 2 h [7]: 0.2 ×10⁻⁶ cm/s
Papp B→A at 2 h [8]: 26.3 ×10⁻⁶ cm/s
efflux ratio at 2 h [9]: 144
Papp [15]: 4.9 ×10⁻⁶ cm/s
Papp [16]: 16.4 ×10⁻⁶ cm/s
concentration at 1 h [17]: 2280 ng/mL
concentration at 1 h [18]: 3130 ng/mL
concentration at 3 h [19]: 1450 ng/mL
concentration at 3 h [20]: 1380 ng/mL
concentration at 6 h [21]: 623 ng/mL
concentration at 6 h [22]: 689 ng/mL
concentration at 8 h [23]: 538 ng/mL
concentration at 8 h [24]: 607 ng/mL
concentration at 1 h [25]: 143 ng/g
concentration at 1 h [26]: 878 ng/g
concentration at 3 h [27]: 172 ng/g
concentration at 3 h [28]: 1130 ng/g
concentration at 6 h [29]: 148 ng/g
concentration at 6 h [30]: 1580 ng/g
concentration at 8 h [31]: 144 ng/g
concentration at 8 h [32]: 1620 ng/g
Kp at 1 h [33]: 0.06
Kp at 1 h [34]: 0.28
Kp at 3 h [35]: 0.12
Kp at 3 h [36]: 0.82
Kp at 6 h [37]: 0.24
Kp at 6 h [38]: 2.3

CN1CC(N2CCc3cc(-n4ccc(-c5ccc(Cl)cc5)cc4=O)ccc32)C1
Ki [1]: 4.9 nM
concentration at 4 h [5]: 600 ng/g
concentration at 4 h [6]: 190 ng/mL
Kp [4]: > 3

Cn1cc(C2CN(CCF)C2)c2ccc(-n3ccc(-c4ccc(F)cc4)cc3=O)cc21
Ki [1]: 9 nM
concentration at 4 h [5]: 810 ng/g
concentration at 4 h [6]: 1000 ng/mL
Papp A→B at 2 h [7]: 7.1 ×10⁻⁶ cm/s
Papp B→A at 2 h [8]: 45.4 ×10⁻⁶ cm/s
efflux ratio at 2 h [9]: 6.4
Kp [4]: 0.8

O=c1cc(-c2ccc(Cl)cc2)ccn1-c1ccc2c(c1)CCN2C1CN(CCF)C1
Ki [1]: 6.5 nM
concentration at 4 h [5]: 1100 ng/g
concentration at 4 h [6]: 650 ng/mL
Papp A→B at 2 h [7]: 28.9 ×10⁻⁶ cm/s
Papp B→A at 2 h [8]: 30.1 ×10⁻⁶ cm/s
efflux ratio at 2 h [9]: 1

CN1CC(N2CCc3cc(-n4ccc(OCc5ccccc5)cc4=O)ccc32)C1
Ki [1]: 2.5 nM
concentration at 4 h [5]: 780 ng/g
concentration at 4 h [6]: 500 ng/mL
Papp A→B at 2 h [7]: 2.6 ×10⁻⁶ cm/s
Papp B→A at 2 h [8]: 36.5 ×10⁻⁶ cm/s
efflux ratio at 2 h [9]: 14

COCCN1CC(c2c[nH]c3cc(-n4ccc(OCc5ccccc5)cc4=O)ccc23)C1
Ki [1]: 5.2 nM
concentration at 4 h [5]: 49 ng/g
concentration at 4 h [6]: 310 ng/mL
Papp A→B at 2 h [7]: 0.4 ×10⁻⁶ cm/s
Papp B→A at 2 h [8]: 34.1 ×10⁻⁶ cm/s
efflux ratio at 2 h [9]: 88

O=c1cc(OCc2ccccc2)ccn1-c1ccc2c(c1)CCN2C1CN(CCF)C1
Ki [1]: 4.9 nM
concentration at 4 h [5]: 520 ng/g
concentration at 4 h [6]: 420 ng/mL
Papp A→B at 2 h [7]: 17.7 ×10⁻⁶ cm/s
Papp B→A at 2 h [8]: 38.2 ×10⁻⁶ cm/s
efflux ratio at 2 h [9]: 2.2
